Test results taken from ChEMBL document CHEMBL1130090, “Antitumor agents. 174. 2',3',4',5,6,7-Substituted 2-phenyl-1,8-naphthyridin-4-ones: their synthesis, cytotoxicity, and inhibition of tubulin polymerization” (J Med Chem, 1997).

How the values were obtained:
Assay type in all cases: functional
786-0 = experiment: Concentration which reduced cell growth to 50 % of level against 786-0 renal cancer line; conditions: Homo sapiens
HCT-116 = experiment: Concentration which reduced cell growth to 50 % of level against HCT116 colon cancer cell line; conditions: Homo sapiens
HL-60 = experiment: Concentration which reduced cell growth to 50 % of level against HL-60 (TB) leukemia cell line; conditions: Homo sapiens
Tumor Cell line = experiment: Cytotoxic effect in human tumor cell lines, tested by the National Cancer Institute; conditions: read-out: Average LogGI50 (converted)
MDA-N = experiment: Concentration which reduced cell growth to 50 % of level against MDA-N breast cancer line; conditions: Homo sapiens
MDA-MB-435 = experiment: Concentration which reduced cell growth to 50 % of level against MDA-MB-435 breast cancer line; conditions: Homo sapiens
NCI-H460 = experiment: compound was tested for concentration which reduced cell growth to 50 % of level against NCI-H460 non -small-cell lung cancer cell line; conditions: Homo sapiens
OVCAR-3 = experiment: Concentration which reduced cell growth to 50 % of level against OVCAR-3 ovarian cancer line; conditions: Homo sapiens
PC-3 = experiment: Concentration which reduced cell growth to 50 % of level against PC-3 prostate cancer line; conditions: Homo sapiens
SF-295 = experiment: Concentration which reduced cell growth to 50 % of level against SF-295 CNS cancer line; conditions: Homo sapiens
SK-MEL-5 = experiment: Concentration which reduced cell growth to 50 % of level against SK-MEL-5 melanoma cell line; conditions: Homo sapiens
U-251 = experiment: Concentration which reduced cell growth to 50 % of U251 cancer line; conditions: Homo sapiens
[1] = molecular target: Tubulin alpha chain (Sus scrofa) (UniProt P02550); experiment: Inhibition of colchicine binding and evaluated only when polymerization IC50 <=1 uM
Procedure, shortened: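 Electrophoretically homogeneous bovine brain tubulin (1.0 µM) incubated 20 min at 37 °C with 5.0 µM [3H]colchicine and 5.0 µM inhibitor in 1.0 M monosodium glutamate (pH 6.6), 1 mM MgCl2, 0.1 mM GTP, 5% (v/v) DMSO. Mixtures filtered through two stacked DEAE-cellulose filters and washed with water. Bound radioactivity counted by liquid scintillation.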

Tubulin beta chain = Tubulin beta chain (Bos taurus, UniProt Q6B856); experiment: Inhibition of bovine tubulin polymerization
Chain of Tubulin beta chain (Q6B856 whole entry): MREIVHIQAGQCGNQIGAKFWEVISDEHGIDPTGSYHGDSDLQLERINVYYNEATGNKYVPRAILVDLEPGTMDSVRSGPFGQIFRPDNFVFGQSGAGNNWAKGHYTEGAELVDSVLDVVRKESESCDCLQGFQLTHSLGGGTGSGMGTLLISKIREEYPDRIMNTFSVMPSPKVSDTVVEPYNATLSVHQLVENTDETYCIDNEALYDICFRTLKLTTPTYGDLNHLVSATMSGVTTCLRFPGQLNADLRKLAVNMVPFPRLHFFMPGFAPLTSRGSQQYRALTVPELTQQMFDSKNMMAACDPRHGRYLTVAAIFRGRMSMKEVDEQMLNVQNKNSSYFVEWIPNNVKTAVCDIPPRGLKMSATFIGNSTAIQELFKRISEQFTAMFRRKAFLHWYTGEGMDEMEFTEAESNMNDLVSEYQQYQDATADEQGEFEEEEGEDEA

Chain of Tubulin alpha chain (Sus scrofa) (P02550 whole entry, looked up): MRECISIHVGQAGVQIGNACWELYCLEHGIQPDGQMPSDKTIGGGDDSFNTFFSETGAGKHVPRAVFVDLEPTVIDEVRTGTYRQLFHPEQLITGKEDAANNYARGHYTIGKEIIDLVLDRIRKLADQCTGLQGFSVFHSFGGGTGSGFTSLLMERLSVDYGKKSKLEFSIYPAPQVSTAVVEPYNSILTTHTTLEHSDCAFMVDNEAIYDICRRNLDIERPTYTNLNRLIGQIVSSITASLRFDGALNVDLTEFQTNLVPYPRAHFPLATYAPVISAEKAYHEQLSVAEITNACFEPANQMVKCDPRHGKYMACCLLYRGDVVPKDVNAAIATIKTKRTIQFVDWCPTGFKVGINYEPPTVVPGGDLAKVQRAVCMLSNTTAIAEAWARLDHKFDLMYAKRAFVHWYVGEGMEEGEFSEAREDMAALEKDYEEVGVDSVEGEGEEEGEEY

| Compound | GI50 (786-0) | GI50 (HCT-116) | GI50 (HL-60) | GI50 (Tumor Cell line) | GI50 (MDA-N) | GI50 (MDA-MB-435) | GI50 (NCI-H460) | GI50 (OVCAR-3) | GI50 (PC-3) | GI50 (SF-295) | GI50 (SK-MEL-5) | GI50 (U-251) | inhibition [1] | IC50 (Tubulin beta chain) |
| --- | --- | --- | --- | --- | --- | --- | --- | --- | --- | --- | --- | --- | --- | --- |
| COc1cccc(-c2cc(O)c3c(C)cc(C)nc3n2)c1 | 0.437 µM | 0.407 µM | 0.174 µM | 0.646 µM | < 0.01 µM | < 0.01 µM | 0.447 µM | 0.251 µM | 0.309 µM | 0.417 µM | 0.288 µM | 0.17 µM | 22% | 0.88 µM |
| COc1ccccc1-c1cc(O)c2c(C)ccnc2n1 | 60.3 µM | 7.59 µM | 20.9 µM | 2.82 µM | 8.32 µM | 6.46 µM | 24 µM | 12.9 µM | 20.9 µM | 23.4 µM | 22.4 µM | 35.5 µM | – | 20 µM |
| COc1ccc(-c2cc(O)c3c(C)cc(C)nc3n2)cc1 | 58.9 µM | 36.3 µM | 15.5 µM | 33.1 µM | 33.1 µM | 28.8 µM | 40.7 µM | 32.4 µM | 24 µM | 42.7 µM | 17.8 µM | 91.2 µM | – | > 40 µM |
| COc1ccc(-c2cc(O)c3cc(C)cnc3n2)cc1 | 5.13 µM | 4.17 µM | 2.29 µM | 6.17 µM | 1.7 µM | 1.82 µM | 4.07 µM | 2.95 µM | 5.37 µM | 5.25 µM | 3.72 µM | 4.17 µM | – | 7.7 µM |
| Cc1ccnc2nc(-c3ccc(F)cc3)cc(O)c12 | 33.9 µM | 16.2 µM | 4.79 µM | 38 µM | 3.55 µM | 2.88 µM | 32.4 µM | 56.2 µM | 51.3 µM | 79.4 µM | 16.2 µM | 36.3 µM | – | 18 µM |
| Cc1cc(C)c2c(O)cc(-c3ccc(Cl)cc3)nc2n1 | 21.4 µM | 14.8 µM | 25.1 µM | 19.5 µM | 3.63 µM | 4.07 µM | 22.4 µM | 18.2 µM | 6.31 µM | 16.2 µM | 14.1 µM | 30.2 µM | – | 32 µM |
